# An excerpt weighted towards active compounds, which were near 2.5% of everything screened.
# TAG inh – reduces triacylglycerol accumulation in H9c2 cells | inhibition, % at 12.5 µM | AID 651582 | Nile Red lipid (TAG) fluorescence; cells loaded with 200 µM oleic acid | 230,000 tested, 0.66% active;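 active = pattern-corrected inhibition of lipid staining of at least 50% with the nuclear-stain viability signal not falling by more than 50%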;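 note: 0% = DMSO wells and 100% = triacsin C control wells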
# Vif inh – HIV Vif inhibition; inhibition, % at 7.49 µM; 340,000 tested, 0.35% active; AID 602346; HEK293T cells, Vif self-association by quenched fluorescence, imaging, 24 h; in the data active = inhibition above about 50%, passing the limit was not always enough; inconclusive = no clear call, values can overlap the other calls; inactive = below about 31%
# SR-BI DiI-HDL act – SR-BI HDL lipid transfer activation; CHO ldlA[mSR-BI] cells, DiI-HDL uptake fluorescence, 3 h; 100 = double the neutral-control signal; 320,000 tested, 0.096% active; activation, % at 12.5 µM;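 active = mean replicate activation of at least 60% and every replicate at or above 60%; inconclusive = mean or all-replicate condition met, but not both; inactive = mean below 60% and not all replicates reaching 60%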;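 note: 0% = median plate neutral-control signal and 100% = twice that signal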
#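 Material: SR-BI-overexpressing, LDLR-lacking CHO cells | Dosing: Single compound concentration, delivered by pin transfer | Probe or stimulus: Labelled HDL, 10 µg/mL | Signal: Bottom-read cell fluorescence after medium removal, ex 550/em 595 nm | Schedule: 3 h, 37 °C | Evaluation: HDL uptake via cellular fluorescence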
# SMARCA2 activ – increases SMARCA2 function in MMTV reporter cells. MG213 cells, MMTV-luciferase reporter, dexamethasone, overnight. activation, % at 9.1 µM. 370,000 tested, 1% active. AID 652017; in the data active = activation above about 7.8%;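 note: 0% = vehicle wells and 100% = reference activator wells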
# SR-BI DiI inh – inhibitors of mouse SR-BI mediated HDL lipid uptake | Q61009 | ldlA[mSR-BI] CHO cells, DiI-HDL uptake fluorescence, 3 h | inhibition, % at 12.5 µM | 320,000 tested, 0.96% active | AID 488896;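 active = mean replicate inhibition of at least 70% and a set share of replicates each scoring 70 or more; inconclusive = meets just one of the two criteria; inactive = fails both criteria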;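 note: 0% = median of neutral control wells and 100% = median of positive control wells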
# Target sequence (Q61009 whole entry, looked up): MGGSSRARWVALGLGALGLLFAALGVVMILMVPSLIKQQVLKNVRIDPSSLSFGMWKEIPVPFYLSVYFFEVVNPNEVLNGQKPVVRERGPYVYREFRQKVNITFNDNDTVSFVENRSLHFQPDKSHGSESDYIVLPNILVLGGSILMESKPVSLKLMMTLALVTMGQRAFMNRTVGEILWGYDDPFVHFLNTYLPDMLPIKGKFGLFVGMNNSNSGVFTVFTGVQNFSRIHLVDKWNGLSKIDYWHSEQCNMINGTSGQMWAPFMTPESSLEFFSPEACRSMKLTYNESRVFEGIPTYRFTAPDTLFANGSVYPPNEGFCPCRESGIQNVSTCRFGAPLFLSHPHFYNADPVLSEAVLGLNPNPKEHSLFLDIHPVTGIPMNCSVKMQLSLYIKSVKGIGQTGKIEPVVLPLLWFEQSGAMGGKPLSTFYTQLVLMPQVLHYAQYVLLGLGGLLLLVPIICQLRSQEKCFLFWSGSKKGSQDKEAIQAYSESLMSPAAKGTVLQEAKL
# DiI quench – DiI fluorescence quenching in cell-free counter-screen. shares compounds with SR-BI DiI inh. AID 540326. AC50, µM (highest dose often 35 µM), without a hit: at the top dose activity change, negative = quenching. 470 tested, 20% active. cell-free DiI-HDL fluorescence quenching, 30 min;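 active = quenching, a falling signal, with AC50 below a set limit tied to the top valid dose, actives reach about 32 µM in these data; inconclusive = no clear call, values can overlap the other calls; inactive = rising signal, and the rest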
# The depositor's hits bear a star; ? = inconclusive; . = no result given.
SMILES,TAG inh,Vif inh,SR-BI DiI-HDL act,SMARCA2 activ,SR-BI DiI inh,DiI quench
O=C(OCCNc1ncc(C(F)(F)F)cc1Cl)c1ccc(S(=O)(=O)N2CCOCC2)cc1,.,-1,-81,-1,81*,1%
COc1c(/C=N/Nc2ccc([N+](=O)[O-])cc2[N+](=O)[O-])c(C)nn1-c1ccccc1,25,15,-64,-2,64,.
Cc1nn(-c2ccccc2)c(C)c1C(=O)NCCc1ccc(Cl)cc1,11,-1,0,1,0,.
Cc1ccc2c(c1)C(=O)C(=O)N2CC(=O)Nc1ccc(N2CCOCC2)cc1,9,8,-4,-1,4,-11%
Cc1ccc(NC(=O)c2cc(S(=O)(=O)N3CCOCC3)c(Br)s2)cc1,.,-2,-73,-6,?,3%
Cc1ccc2c(c1)Oc1ccc([N+](=O)[O-])cc1C(=O)N2,-4,23,3,-1,-3,.
CN1C(=O)c2cc(NC(=O)C3CCCCC3)ccc2OC[C@H]2O[C@@H](CC(=O)NC3CCCC3)CC[C@H]21,.,.,.,-4,.,.
COc1cc(OC)c(OC)cc1/C=C1\SC(N2CCCCC2)=NC1=O,.,.,-13,0,13,.
O=C(N[C@@H]1C/C=C\C[C@@H](CC(=O)N(CCO)Cc2ccccc2)C(=O)NCCOC1=O)OCC1c2ccccc2-c2ccccc21,-17,-1,-78,.,78*,-9%
COc1ccc(C2CC(=O)C(c3cccc(C)c3)=CN2Cc2ccccc2)cc1 (stereo not given),.,.,.,0,.,.
C/C(=N\NC(=O)Cc1cccs1)c1ccco1,.,.,.,-1,.,.
CN(C)S(=O)(=O)N1CCN(C(=O)N(c2ccccc2)c2ccccc2)CC1,.,6,-70,1,?,-2%
C=CCN1C(=O)[C@H](CC(=O)NCC23CC4CC(CC(C4)C2)C3)[C@@]2(C(=O)OC)CCCCC=C12,.,.,.,-6,.,.
CCOc1ccc(CCNC(=O)C2CC(=O)N(c3ccccc3OCC)C2)cc1OCC (stereo not given),38,-7,-79,-3,79*,-1%
CCOC(=O)[C@]12CCCCC/C=C\1N(Cc1ccc(OC)cc1)C(=O)[C@H]2CC(=O)NCCc1ccccc1OC,.,.,.,-3,.,.
O=C(C#Cc1ccccc1)c1ccc([N+](=O)[O-])cc1,-14,?,-9,2,9,.
O=C(Nc1nc(-c2ccccc2)cs1)C1CCCN(S(=O)(=O)c2ccccc2)C1 (stereo not given),.,-8,-32,-6,32,.
O=C(c1ccc(Br)cn1)N1CCC(Oc2cccnc2)CC1,.,.,.,3,.,.
O=C(/C=C/c1ccc(OCCCF)cc1)NCc1ccc(Cl)cc1,14,-18,-21,0,21,.
CCCCNC(=O)c1cc2nc3c(c(C(F)(F)F)n2n1)CCc1ccccc1-3,18,-3,-28,0,28,.
CCOC(=O)CC[C@H]1CC[C@]2(CCCN(S(=O)(=O)c3ccccc3)C2)O1,.,.,.,0,.,.
COc1ccc(C(=O)c2[nH]c(N)c(C(=O)c3c[nH]c4ccccc34)c2-c2ccc(F)c(OC)c2)cc1,.,.,.,-2,.,.
O=C(Nc1cccc(Cl)c1)Nc1sccc1-c1nc2ccccc2s1,25,-2,-106,-2,106*,11%
Cc1cccc(NC(=O)N2C3CCCC2CC(NC(=O)C(C)(C)C)C3)c1 (stereo not given),.,-4,-76,0,76*,-2%
COc1ccc(CCC(=O)Nc2ccc(-c3noc(-c4ccc(OC)c(OC)c4)n3)cc2)cc1,26,36,-101,0,101*,-5%
SMILES,TAG inh,Vif inh,SR-BI DiI-HDL act,SMARCA2 activ,SR-BI DiI inh,DiI quench
CCC(C(=O)NC1CCCC1)N(C(=O)Cn1nnc(-c2ccc(OC)c(OC)c2)n1)c1cccc(O)c1 (stereo not given),.,5,-28,-3,28,0%
O=C(Nc1ccn(Cc2c(F)c(F)c(F)c(F)c2F)n1)c1ccc(COc2ccccc2Cl)cc1,.,-17,-73,-1,73*,-1%
COc1ccc(C(=O)C2CCCN(C(=O)Cn3nc(C)nc3C)C2)cc1F (stereo not given),-16,.,.,-1,.,.
O=C(NNC(=O)c1ccc2ccccc2n1)c1ccc(O)cc1,-20,-2,32,-3,-32,.
Cc1ccc(NC(=O)c2ccc3c(c2)CCN3S(C)(=O)=O)cc1C,.,3,-70,3,?,0%
Cc1ccc(/C=N/NC(=O)c2ccncc2)o1,.,2,16,1,-16,.
O=C(c1ccc([N+](=O)[O-])cc1)N1CCOC12CCN(c1ncc(C(F)(F)F)cc1Cl)CC2,.,2,3,-7,-3,-19%
COc1cccc(-c2csc(N3CCN(C(=S)Nc4cccc(C)c4)CC3)n2)c1,4,-3,-90,4,90*,-10%
O=c1[nH]c(-c2ccccc2)cn1C1CCN(Cc2ccc(-c3nc4ccccc4nc3-c3ccccc3)cc2)CC1,.,.,.,2,.,.
CCC(=O)N1CCc2cc(-c3csc(NC(=O)c4ccco4)n3)ccc21,.,-1,-88,2,88*,-1%
COc1cc(CNC(=O)c2cc(-c3cc(F)ccc3OC(C)C)n[nH]2)cc(OC)c1,43,4,.,1,.,.
CCOc1ccccc1NC(=O)C(CC(C)C)NC(=O)C1CCC(C)CC1 (stereo not given),29,0,-80,-3,80*,-3%
N#Cc1ccc(CN2CCN(C(=O)c3ccc(S(=O)(=O)NCc4ccco4)cc3)CC2)cc1,-1,-3,-72,-3,?,0%
Cc1c(C(=O)Nc2cccc(Cl)c2)c2ccccn2c1CCc1ccncc1,-3,.,-94,7,94*,25µM*
CCOc1ccc(NC(=O)CN2CCN(CC(=O)Nc3ccc(N(C)C)cc3)CC2)cc1,.,-5,-86,-2,86*,-13%
Cc1ccccc1NC(=O)NCC1CCN(c2ccc(S(=O)(=O)N3CCOCC3)cc2)CC1,.,2,-82,-2,82*,-2%
COc1cc(OC)c(NC(=O)NNC(=O)C(=O)NC2CC2)cc1Cl,.,.,.,-2,.,.
Cc1ccccc1-c1ccc2c(c1)[C@@H]1C[C@H]3[C@@H](CN1CC2)[C@H](C)OC(C1CCCCC1)N3C (stereo not given in full),.,.,.,-2,.,.
COc1cccc(-c2csc(N3CCN(C(=O)NC45CC6CC(CC(C6)C4)C5)CC3)n2)c1,15,.,17,0,-17,-6%
COc1ccc(-n2sc3c(c2=S)-c2cc(OC)ccc2NC3(C)C)cc1,-6,3,-108,-1,108*,2.5µM*
CCCOc1ccc(C(=O)Nc2ccc(S(=O)(=O)N3C[C@@H]4C[C@@H](C3)c3cccc(=O)n3C4)cc2)cc1,.,3,-57,2,57,3%

# Screening results from PubChem BioAssay.
